This is a sample that favours compounds with a hit; in the whole collection about 1.7% have one here.
DNMT1 block: DNMT1 (human) enzyme inhibition; P26358; DNMT1 molecular beacon, Hinp1I cleavage, fluorescence; inhibition (reported as % activation of signal), % at 10 µM; 0.83% of 360,000 active; AID 588458; in the data active means inhibition above about 50%
LMPTP block: blocks human LMPTP phosphatase | P24666 | recombinant LMPTP-A, OMFP fluorogenic substrate, fluorescence intensity | inhibition, % at 20 µM | 0.22% of 360,000 active | AID 651560;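 active means compounds that cut the enzyme signal by at least half of the control window in the single-dose screen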;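 further: plate controls were DMSO wells with enzyme plus substrate for no effect and substrate without enzyme for full effect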
Target sequence (P24666 whole entry, looked up): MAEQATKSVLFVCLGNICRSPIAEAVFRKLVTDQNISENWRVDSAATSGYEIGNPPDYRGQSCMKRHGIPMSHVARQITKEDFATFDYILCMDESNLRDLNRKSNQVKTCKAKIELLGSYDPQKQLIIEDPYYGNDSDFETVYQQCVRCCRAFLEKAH
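Assay system: LMPTP-A enzyme. Input: 0.625 nM LMPTP-A final. Probe or stimulus: 400 µM OMFP. Compound dosing: single 20 µM dose. Schedule: 50 min dark incubation at room temperature. Detection: fluorescence intensity of OMFP turnover product. Read-out: percent inhibition versus substrate-only and uninhibited controls. Benchmarks: no-enzyme low control, uninhibited high control.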
Scp1 inh: Scp-1 (human) phosphatase inhibition; Q9GZU7; Recombinant Scp1, phosphopeptide, malachite green phosphate absorbance; inhibition, % at 20 µM; 0.88% of 340,000 active;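 active means inhibition above about 50% at 20 µM, limit read from the data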;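 further: plate controls were DMSO wells with enzyme for no effect and wells lacking enzyme for full effect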
Target sequence (Q9GZU7 76-261 limits assumed): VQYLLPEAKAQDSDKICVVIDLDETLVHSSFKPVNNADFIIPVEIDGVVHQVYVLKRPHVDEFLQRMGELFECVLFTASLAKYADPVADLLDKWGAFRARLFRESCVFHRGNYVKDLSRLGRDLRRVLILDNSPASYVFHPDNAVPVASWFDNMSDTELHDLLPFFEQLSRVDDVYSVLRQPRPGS
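Times: enzyme reaction 45 min at room temperature, colour 5 min, stabilisation 30 min. Material: SCP-1 catalytic fragment, aa 76-261. Medium: Acidic Tris acetate buffer with magnesium and detergent. Signal: colorimetric free-phosphate detection, absorbance 630 nm. Read-out basis: % inhibition of SCP-1 phosphate liberation. Reagent: Phosphorylated 17-residue peptide substrate.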
STEP block: inhibitors of human striatal-enriched phosphatase STEP; 0.25% of 360,000 active; inhibition, % at 20 µM; recombinant STEP, OMFP fluorogenic substrate, fluorescence; AID 588621;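 active means inhibition at 20 µM, scaled per plate between control wells, above about 37%, limit read from the data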;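 further: 0% = DMSO with enzyme and substrate and 100% = substrate only without enzyme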
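System: STEP phosphatase, cell-free reaction; Buffer or medium: Bis-Tris pH 6.0 buffer with DTT, detergent; Incubation: 20 min at room temperature, dark; Measured by: fluorescence, 480/540 nm.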
SUMO1 PPI mod: alters human SUMO1 binding to SIM partners. inhibition, % at 20 µM. 0.33% of 360,000 active. P63165. SUMO1 binding to a labelled peptide, TR-FRET, 1 h; in the data active means inhibition above about 37%
Target sequence (P63165 whole entry, looked up): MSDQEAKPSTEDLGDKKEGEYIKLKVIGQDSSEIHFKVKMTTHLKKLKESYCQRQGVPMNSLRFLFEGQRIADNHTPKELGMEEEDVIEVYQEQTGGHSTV
DNMT1 inh conf: confirmation of human DNMT1 inhibitors; 8% of 2,300 active; inhibition, % at 10 µM; AID 602385; DNMT1 molecular beacon HinP1I cleavage, fluorescence; shares compounds with DNMT1 block;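 active means average inhibition of at least 30% in the single-concentration confirmation test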
Beacon interf: counter-screen for DNMT1 inhibitors: spectral interference; 1% of 2,300 active; AID 602387; DNMT1 molecular beacon spectral interference counterscreen, fluorescence 485/520; shares compounds with DNMT1 block; activation (fluorescence interference), % at 10 µM;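 active means activation of at least 30% at 10 µM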;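 further: DNMT1 catalytic domain with a HinP1I cleavage step and a FAM/dabcyl DNA beacon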
* = called active by the depositor.

For O=c1c2ccccc2sn1-c1ccc(Cl)cc1Cl the results were DNMT1 block -2, LMPTP block -1, STEP block 0 and SUMO1 PPI mod 2.
O=C(c1ccccc1)C(Nc1ccccn1)c1ccccc1 (stereo not drawn) was read as DNMT1 block -1, LMPTP block 0, Scp1 inh 4, STEP block -2 and SUMO1 PPI mod -4.
Cc1nc(NC(=O)c2cccs2)ccc1Br was read as DNMT1 block 8, LMPTP block 0, Scp1 inh 5, STEP block 4 and SUMO1 PPI mod 0.
For O=C(COc1ccc(Cl)cc1Cl)Nc1ccc(C(=O)Nc2ccccc2C(=O)O)cc1 the results were DNMT1 block 84*, LMPTP block 14, Scp1 inh 30, STEP block 11, SUMO1 PPI mod 41*, DNMT1 inh conf 18 and Beacon interf 5.
Screening Cc1ccc(C(=O)NCCNc2nc3cc(C)c(C)cc3cc2C)cc1 returned DNMT1 block 56*, LMPTP block 1, Scp1 inh 5, STEP block 3, SUMO1 PPI mod 24, DNMT1 inh conf 6 and Beacon interf 1.
For CCN(C(=O)C(C)N1C(=O)/C(=C/c2ccco2)SC1=S)C1CCS(=O)(=O)C1 (stereo not drawn) the results were DNMT1 block 63*, LMPTP block 4, Scp1 inh 36, STEP block 15, SUMO1 PPI mod -3, DNMT1 inh conf 0 and Beacon interf 1.
`Cc1ccc(NC(=O)CN2C(=O)N/C(=C/c3ccc(N4CCOCC4)cc3)C2=O)cc1` gave DNMT1 block 22, LMPTP block -1, Scp1 inh -7, STEP block 2 and SUMO1 PPI mod -7.
Screening COc1ccccc1CNC(=O)CCCNC(=O)Cn1cnc2sc(C)c(C)c2c1=O returned DNMT1 block 0, LMPTP block -1, Scp1 inh -4, STEP block -2 and SUMO1 PPI mod 1.
Screening O=C(CCc1nc2ccccc2c(=O)[nH]1)Nc1nnc(SCc2ccccc2F)s1 returned DNMT1 block 77*, LMPTP block 2, Scp1 inh -4, STEP block 2, SUMO1 PPI mod 3, DNMT1 inh conf 3 and Beacon interf -1.
Screening CC(C)C[C@H](NC(=O)N1CCn2c1nc1ccccc12)C(=O)N[C@@H](Cc1ccccc1)C(=O)O returned DNMT1 block 3, LMPTP block 0, Scp1 inh 1, STEP block -1 and SUMO1 PPI mod 3.
Cc1ccc(C(=O)N[C@H](C(=O)OCc2cc(=O)n3c(n2)sc2ccccc23)C(C)C)cc1 was read as DNMT1 block 84*, LMPTP block 6, Scp1 inh 46, STEP block 6, SUMO1 PPI mod 1, DNMT1 inh conf 3 and Beacon interf -1.
CC(C)c1ccc(C2(C)NC(=O)N(CC(=O)N3CCN(C(=O)c4cccs4)CC3)C2=O)cc1 (stereo not drawn) was read as DNMT1 block -2, LMPTP block 0, Scp1 inh -2, STEP block 4 and SUMO1 PPI mod 4.
CC(C)C[C@H](NC(=O)N1c2ccccc2NC(=O)[C@@H]1C(C)C)C(=O)N[C@@H](Cc1ccccc1)C(=O)O was read as DNMT1 block 3, LMPTP block -3, Scp1 inh 4, STEP block 2 and SUMO1 PPI mod 3.
Screening O=C(COC(=O)c1ccccc1O)Nc1ncc(Cl)cc1Cl returned DNMT1 block 64*, LMPTP block 1, Scp1 inh 25, STEP block 0, SUMO1 PPI mod 24, DNMT1 inh conf 12 and Beacon interf 4.
`O=C(CN1C(=O)/C(=C/c2ccco2)SC1=S)Nc1ccc(O)c(C(=O)O)c1` gave DNMT1 block 87*, LMPTP block 34, Scp1 inh 63*, STEP block 60*, SUMO1 PPI mod 84*, DNMT1 inh conf 11 and Beacon interf -2.
`O=C(NCCCc1ccccc1)C1CC(=O)N(c2ccc3c(c2)OCCO3)C1` (stereo not drawn) gave DNMT1 block -8, LMPTP block 2, Scp1 inh -2, STEP block 2 and SUMO1 PPI mod 2.
`COCCN(C(=O)c1cc(Cl)nc2ccccc12)c1c(N)n(Cc2ccccc2)c(=O)[nH]c1=O` gave DNMT1 block 3, LMPTP block -1, Scp1 inh 13, STEP block -1 and SUMO1 PPI mod 7.
Screening COc1ccc(S(=O)(=O)NC(=O)C2(C)CCN2C(=O)CC2CC2)cc1 (stereo not drawn) returned DNMT1 block -2, LMPTP block 3, STEP block 1 and SUMO1 PPI mod 3.
Screening CCOc1nc(NC(=O)NC(=O)c2ccccc2)nc(-c2ccccc2)n1 returned DNMT1 block 73*, LMPTP block 0, Scp1 inh 1, STEP block -10, SUMO1 PPI mod 3, DNMT1 inh conf 0 and Beacon interf -5.
For O=C(COc1ccc(/C=N/NC(=O)c2cc3ccccc3o2)cc1Br)Nc1ccccc1 the results were DNMT1 block 64*, LMPTP block 29, Scp1 inh 83*, STEP block 64*, SUMO1 PPI mod -1, DNMT1 inh conf -3 and Beacon interf -9.
For NC(=O)CC(NC(=O)Cc1cccc2ccccc12)c1ccc(NC2CCCCCCC2)c([N+](=O)[O-])c1 (stereo not drawn) the results were DNMT1 block 60*, LMPTP block 1, Scp1 inh 0, STEP block 3, SUMO1 PPI mod 0, DNMT1 inh conf 1 and Beacon interf 6.
For CNc1ccc(Br)cc(C(=O)/C=C/c2ccc3c(c2)OCO3)c1=O the results were DNMT1 block 65*, LMPTP block 41, Scp1 inh 15, STEP block 1, SUMO1 PPI mod 25, DNMT1 inh conf 1 and Beacon interf 1.
Screening O=C(COc1cccc(Br)c1)NN=C1c2ccccc2-c2ccccc21 returned DNMT1 block 54*, LMPTP block 2, Scp1 inh -34, STEP block 0, SUMO1 PPI mod -5, DNMT1 inh conf 0 and Beacon interf -5.
O=C(CSc1nnc(-c2ccc(OC(F)F)cc2)o1)NC(=O)NCc1ccco1 was read as DNMT1 block 83*, LMPTP block 13, Scp1 inh 49, STEP block 6, SUMO1 PPI mod 4, DNMT1 inh conf 26 and Beacon interf 4.
For CCOc1cc(/C=C2\CCCc3c2nc2ccccc2c3C(=O)O)ccc1OC the results were DNMT1 block 61*, LMPTP block -6, Scp1 inh -7, STEP block -50, SUMO1 PPI mod 8, DNMT1 inh conf 2 and Beacon interf 1.
NC(=S)N=Nc1c(O)n(CC(=O)Nc2ccccc2)c2ccccc12 was read as DNMT1 block 5, LMPTP block 1, Scp1 inh 0, STEP block 0 and SUMO1 PPI mod -3.
